Measured values of several laboratories.
Compare with care: the assays were run in different laboratories.
Target: PAS domain-containing serine/threonine-protein kinase (PASK, Homo sapiens, UniProt Q96RG2)

| effect on | action | method | concentration | endpoint | result | Structure (SMILES) |
| --- | --- | --- | --- | --- | --- | --- |
| enzyme activity | inhibitor | – | 5 µM | remaining activity | 96.3% | O=C(Nc1cnn(-c2csc(C(=O)NC3COC3)c2)c1)Nc1ccccc1Cl |
| enzyme activity | inhibitor | – | 1 µM | inhibition | -16% | CN1CC(Oc2cnc(C#N)cc2-c2ccn3nc(NC(=O)C4CC4)cc3c2)C1 |
| enzyme activity | inhibitor | – | 10 µM | remaining activity | 98% | CCN(CC)c1ccc(C2=NNC(=O)CC2C)cc1[N+](=O)[O-] (centres unmarked) |
| enzyme activity | inhibitor | – | 10 µM | inhibition | 19% | CCN(CC)CCNC(=O)c1c(C)[nH]c(/C=C2\C(=O)Nc3ccc(F)cc32)c1C |
| enzyme activity | inhibitor | – | 0.1 µM | activity vs control | 89% | Cc1cc(NC(=O)c2cccc3cc(-c4cccc5[nH]nc(N)c45)ccc23)ccc1F |
| cell-free assay | – | – | 0.5 µM | remaining signal | 96.9% | N#CCCc1ccc2c(c1)-c1[nH]c3ccc([N+](=O)[O-])cc3c1CC(=O)N2 |
| enzyme activity | inhibitor | – | 10 µM | inhibition | -9% | CNC(=O)c1cc(Oc2ccc(NC(=O)Nc3ccc(Cl)c(C(F)(F)F)c3)cc2)ccn1 |
| cell-free assay | – | – | 10 µM | remaining signal | 113% | Cc1ccc(NC(=O)c2ccc(C)c(C(F)(F)F)c2)cc1C#Cc1nn(C2CCC(O)CC2)c2ncnc(N)c12 (centres unmarked) |
| enzyme activity | inhibitor | – | 1 µM | remaining activity | 92.3% | CC(C)(O)[C@H]1CC[C@H](Nc2ccc3ncc(-c4cccc(C(F)(F)F)c4)n3n2)CC1 |
| enzyme activity | inhibitor | – | 0.3 µM | inhibition | -1% | Cc1ccc(Nc2nccc(N(C)c3ccc4c(C)n(C)nc4c3)n2)cc1S(N)(=O)=O |
| enzyme activity | inhibitor | – | 1 µM | inhibition | 6% | COc1cc2ncnc(Nc3ccc(Oc4ccccc4)c(C)c3C)c2cc1OC |
| enzyme activity | inhibitor | – | 1 µM | inhibition | < 10% | CCCS(=O)(=O)Nc1ccc(F)c(C(=O)c2c[nH]c3ncc(-c4ccc(Cl)cc4)cc23)c1F |
| cell-free assay | – | – | 0.5 µM | remaining signal | 70% | O=C1Nc2ccc(Cl)cc2C1=Cc1cc(Cl)c(O)c(Cl)c1 |
| enzyme activity | inhibitor | radiometric | 1 µM | remaining activity | 98% | CC(C)(C)c1nc(-c2cccc(NS(=O)(=O)c3c(F)cccc3F)c2F)c(-c2ccnc(N)n2)s1 |
